Tests used:
Rattus norvegicus [1] = assay: Antiinflammatory activity against albino rat assessed as inhibition of carrageenan-induced paw edema at 0.28 mmol/kg, po administered 30 mins prior to carrageenan challenge measured after 1 hr relative to control; assay type: functional
Method in brief: (§1)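 Adult male albino rats (120–140 g), in groups of four, were fasted 24 h with water allowed. Compounds were given orally as a suspension in 0.5% w/v CMC in water, and controls received CMC alone. After 30 min, 0.1 mL of 1% carrageenan in saline was injected subplantar into the right hind paw and saline into the left. Paw thickness was measured by caliper. % inhibition = [(VR−VL)control − (VR−VL)treated]/(VR−VL)control; one-way ANOVA.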

Rattus norvegicus [2] = assay: Antiinflammatory activity against albino rat assessed as inhibition of carrageenan-induced paw edema at 0.28 mmol/kg, po administered 30 mins prior to carrageenan challenge measured after 2 hrs relative to control; assay type: functional; method in brief: as §1
Rattus norvegicus [3] = assay: Antiinflammatory activity against albino rat assessed as inhibition of carrageenan-induced paw edema at 0.28 mmol/kg, po administered 30 mins prior to carrageenan challenge measured after 3 hrs relative to control; assay type: functional; method in brief: as §1
Rattus norvegicus [4] = assay: Antiinflammatory activity against albino rat assessed as inhibition of carrageenan-induced paw edema at 0.28 mmol/kg, po administered 30 mins prior to carrageenan challenge measured after 4 hrs relative to control; assay type: functional; method in brief: as §1
Rattus norvegicus [5] = assay: Antiinflammatory activity against albino rat assessed as inhibition of carrageenan-induced paw edema at 0.28 mmol/kg, po administered 30 mins prior to carrageenan challenge measured after 5 hrs relative to control; assay type: functional; method in brief: as §1
Rattus norvegicus [6] = assay: Antiinflammatory activity against albino rat assessed as inhibition of carrageenan-induced paw edema at 0.28 mmol/kg, po administered 30 mins prior to carrageenan challenge measured after 3 hrs relative to indomethacin; assay type: functional; design: scale not given: the % may be the effect or the level left
Rattus norvegicus [7] = assay: Antiinflammatory activity against albino rat assessed as inhibition of carrageenan-induced paw edema at 0.28 mmol/kg, po administered 30 mins prior to carrageenan challenge measured after 3 hrs relative to celecoxib; assay type: functional; design: scale not given: the % may be the effect or the level left
Rattus norvegicus [8] = assay: Gastric toxicity in rat assessed as ulcer index at 0.28 mmol/kg, po; assay type: organism-based; details: in vivo
[9] = molecular target: T1, Prostaglandin G/H synthase 1 (Ovis aries, UniProt P05979); assay: Inhibition of ovine COX1 using ADHP as substrate after 20 mins by fluorescence assay
T1 sequence (P05979 whole entry): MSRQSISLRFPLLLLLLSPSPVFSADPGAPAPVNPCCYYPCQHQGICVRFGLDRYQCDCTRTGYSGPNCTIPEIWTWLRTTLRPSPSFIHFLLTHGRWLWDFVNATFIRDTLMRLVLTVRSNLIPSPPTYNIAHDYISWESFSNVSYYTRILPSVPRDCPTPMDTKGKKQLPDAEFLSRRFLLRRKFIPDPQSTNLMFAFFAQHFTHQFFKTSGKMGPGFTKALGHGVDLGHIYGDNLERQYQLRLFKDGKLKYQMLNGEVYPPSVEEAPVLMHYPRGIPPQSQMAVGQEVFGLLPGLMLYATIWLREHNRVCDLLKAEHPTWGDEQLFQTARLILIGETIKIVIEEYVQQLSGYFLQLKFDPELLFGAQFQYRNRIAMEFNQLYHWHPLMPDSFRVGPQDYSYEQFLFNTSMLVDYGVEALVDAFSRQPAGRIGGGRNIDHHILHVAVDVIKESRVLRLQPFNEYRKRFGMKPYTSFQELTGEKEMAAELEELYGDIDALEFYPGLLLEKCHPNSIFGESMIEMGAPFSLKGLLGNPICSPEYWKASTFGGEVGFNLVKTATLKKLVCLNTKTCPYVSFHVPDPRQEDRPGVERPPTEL
Method in brief: (§2)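 Ovine COX-1 or human recombinant COX-2 was preincubated 20 min at room temperature with a range of compound concentrations in 100 mM Tris-HCl pH 8.0, heme and ADHP. Arachidonic acid was then added for 2 min at room temperature, and resorufin fluorescence was read. IC50 came from the dose-response curve (triplicate determinations). Selectivity index = COX-1 IC50/COX-2 IC50.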

[10] = molecular target: T2, Prostaglandin G/H synthase 2 (Homo sapiens, UniProt P35354); assay: Inhibition of human recombinant COX2 using ADHP as substrate after 20 mins by fluorescence assay; method in brief: as §2
T2 sequence (P35354 whole entry): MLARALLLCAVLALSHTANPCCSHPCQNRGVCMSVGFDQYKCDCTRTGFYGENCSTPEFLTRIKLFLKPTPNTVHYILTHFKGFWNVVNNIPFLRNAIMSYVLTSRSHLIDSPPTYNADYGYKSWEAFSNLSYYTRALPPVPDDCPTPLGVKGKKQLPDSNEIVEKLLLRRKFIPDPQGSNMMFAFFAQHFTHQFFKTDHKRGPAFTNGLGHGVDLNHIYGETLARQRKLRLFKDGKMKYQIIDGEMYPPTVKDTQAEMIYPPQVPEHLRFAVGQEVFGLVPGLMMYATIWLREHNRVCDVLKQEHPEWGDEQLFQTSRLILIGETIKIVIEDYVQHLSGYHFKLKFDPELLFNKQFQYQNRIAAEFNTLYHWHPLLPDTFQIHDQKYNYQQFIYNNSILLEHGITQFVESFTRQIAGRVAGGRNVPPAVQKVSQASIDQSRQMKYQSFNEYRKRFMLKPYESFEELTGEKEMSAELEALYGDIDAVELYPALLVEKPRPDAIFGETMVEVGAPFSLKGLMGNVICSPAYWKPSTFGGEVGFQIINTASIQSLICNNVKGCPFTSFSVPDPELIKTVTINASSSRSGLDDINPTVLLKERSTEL

[11] = Selectivity index, ratio of IC50 for ovine COX1 to IC50 for human recombinant COX2; method in brief: as §2

| SMILES | IC50 [9] | IC50 [10] | Ratio IC50 [11] | inhibition in vivo at 280 µmol/kg (Rattus norvegicus [1]) | inhibition in vivo at 280 µmol/kg (Rattus norvegicus [2]) | inhibition in vivo at 280 µmol/kg (Rattus norvegicus [3]) | inhibition in vivo at 280 µmol/kg (Rattus norvegicus [4]) | inhibition in vivo at 280 µmol/kg (Rattus norvegicus [5]) | Activity (Rattus norvegicus [6]) | Activity (Rattus norvegicus [7]) | UI (Rattus norvegicus [8]) |
| --- | --- | --- | --- | --- | --- | --- | --- | --- | --- | --- | --- |
| CC(=O)c1ccc(NC(=O)c2nc(-c3ccccc3)n(-c3ccc(S(N)(=O)=O)cc3)n2)cc1 |  |  |  | 53% | 68% | 73% | 64% | 42% | 92% | 106% | 0.5 |
| CC(C)NC(=O)c1nc(-c2ccccc2)n(-c2ccc(S(N)(=O)=O)cc2)n1 | > 1000 µM | 16 µM | > 62.5 | 21% | 43% | 55% | 44% | 43% | 70% | 80% | 0 |
| COc1ccc2c(c1)c(CC(=O)O)c(C)n2C(=O)c1ccc(Cl)cc1 [INDOMETHACIN] |  |  |  | 54% | 66% | 79% | 81% | 84% | 100% |  | 39 |
| NNC(=O)c1nc(-c2ccccc2)n(-c2ccc(S(N)(=O)=O)cc2)n1 |  |  |  | 32% | 53% | 60% | 45% | 32% | 76% | 87% | 3 |
| NC(=O)c1nc(-c2ccccc2)n(-c2ccc(S(N)(=O)=O)cc2)n1 |  |  |  | 43% | 48% | 52% | 49% | 42% | 66% | 75% | 2 |
| COc1ccc(NC(=O)c2nc(-c3ccccc3)n(-c3ccc(S(N)(=O)=O)cc3)n2)cc1OC | 346 µM | 1.3 µM | 266 | 22% | 52% | 72% | 63% | 60% | 91% | 104% | 0 |
| COC(=O)c1nc(-c2ccccc2)n(-c2ccc(S(N)(=O)=O)cc2)n1 |  |  |  | 38% | 48% | 69% | 61% | 46% | 87% | 100% | 3 |
| Cc1ccc(-c2cc(C(F)(F)F)nn2-c2ccc(S(N)(=O)=O)cc2)cc1 [CELECOXIB] |  |  |  | 44% | 50% | 69% | 59% | 52% |  | 100% | 0.5 |
| NS(=O)(=O)c1ccc(-n2nc(C(=O)NC3CCCCC3)nc2-c2ccccc2)cc1 | > 1000 µM | 0.66 µM | > 1520 | 20% | 43% | 65% | 53% | 42% | 82% | 94% | 0 |

Continued, in another order:

| IC50 [9] | IC50 [10] | Ratio IC50 [11] | SMILES | inhibition in vivo at 280 µmol/kg (Rattus norvegicus [1]) | inhibition in vivo at 280 µmol/kg (Rattus norvegicus [2]) | inhibition in vivo at 280 µmol/kg (Rattus norvegicus [3]) | inhibition in vivo at 280 µmol/kg (Rattus norvegicus [4]) | inhibition in vivo at 280 µmol/kg (Rattus norvegicus [5]) | Activity (Rattus norvegicus [6]) | Activity (Rattus norvegicus [7]) | UI (Rattus norvegicus [8]) |
| --- | --- | --- | --- | --- | --- | --- | --- | --- | --- | --- | --- |
| 516 µM | 1.9 µM | 271 | Cc1ccc(NC(=O)c2nc(-c3ccccc3)n(-c3ccc(S(N)(=O)=O)cc3)n2)cc1 | 40% | 47% | 76% | 71% | 65% | 96% | 110% | 1 |
| > 1000 µM | 0.89 µM | > 1120 | COc1ccc(NC(=O)c2nc(-c3ccccc3)n(-c3ccc(S(N)(=O)=O)cc3)n2)cc1 | 53% | 57% | 78% | 73% | 55% | 99% | 113% | 2.3 |
| > 1000 µM | 1.7 µM | > 588 | NS(=O)(=O)c1ccc(-n2nc(C(=O)NCc3ccccc3)nc2-c2ccccc2)cc1 | 42% | 47% | 58% | 36% | 29% | 73% | 84% | 3 |
| 798 µM | 0.38 µM | 2100 | NS(=O)(=O)c1ccc(-n2nc(C(=O)Nc3nc4ccccc4s3)nc2-c2ccccc2)cc1 | 20% | 32% | 54% | 44% | 38% | 68% | 78% | 1 |
| > 1000 µM | 0.47 µM | > 2130 | NS(=O)(=O)c1ccc(-n2nc(C(=O)Nc3ccc(Cl)cc3)nc2-c2ccccc2)cc1 | 36% | 62% | 67% | 53% | 44% | 85% | 97% | 0.5 |

— ChEMBL document CHEMBL3286385, “Novel 1-[4-(Aminosulfonyl)phenyl]-1H-1,2,4-triazole derivatives with remarkable selective COX-2 inhibition: design, synthesis, molecular docking, anti-inflammatory and ulcerogenicity studies” (Eur J Med Chem, 2014)
